An excerpt weighted towards active compounds, which were near 1.2% of everything screened.
procasp3 activ – activates human procaspase-3. recombinant procaspase-3 D3A, Ac-DEVD-pNA absorbance 405 nm. AID 463141. 330,000 compounds, 0.11% hits. activation, % at 8.5 µM. P42574;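 active = activation above the mean of all tested compounds plus 3 SD, cut at about 21% in these data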
Target sequence (P42574 whole entry D9A/D28A/D175A): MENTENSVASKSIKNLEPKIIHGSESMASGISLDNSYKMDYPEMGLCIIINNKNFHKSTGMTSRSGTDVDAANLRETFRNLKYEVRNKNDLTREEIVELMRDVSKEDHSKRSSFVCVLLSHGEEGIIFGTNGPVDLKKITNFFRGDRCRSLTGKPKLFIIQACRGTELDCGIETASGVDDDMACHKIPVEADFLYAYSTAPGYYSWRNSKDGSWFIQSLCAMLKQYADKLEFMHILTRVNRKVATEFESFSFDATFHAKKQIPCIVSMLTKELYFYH
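Technique: 405 nm absorbance of p-nitroaniline, reads at 0 and 120 min; Test system: Procaspase-3 D3A mutant; Incubation: 1 h enzyme-compound preincubation, then 2 h substrate reaction, 25 °C; Repeats: singlicate, each compound tested once; Benchmarks: low control DMSO wells, high control DMSO plus 5 µM PC-3 D3A.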
Hep lipid drop – hepatic lipid droplet formation modulation. AID 1656. inhibition, % at 6.5 µM. AML12 mouse hepatocytes, oleate lipid droplets, BODIPY imaging. 240,000 compounds, 0.4% hits;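 active = lipid droplet intensity inhibited by at least 50%, with more than 500 cells counted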
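Assay system: AML12 mouse liver cells | Compound dosing: One dose, 6.5 µM compound | Read-out basis: Droplet intensity reduction, % inhibition | Measured by: Fluorescence imaging, 20x objective, two fields per well | Schedule: Overnight treatment with compound plus oleate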
Rce1 inh – blocks yeast Ras-converting enzyme | yeast membranes, quenched prenylated peptide cleavage fluorescence | calls only | 290,000 compounds, 0.27% hits | Q03530;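 active = fall in fluorescence gain of 50% or more versus controls, with final raw signal at or below 3038400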
pCIP destab – lowers stability of the mouse p/CIP coactivator protein; AID 1984; decrease of EGFP signal, % at 10 µM; Q05BA5; F442A p/CIP-EGFP cells, EGFP fluorescence, 16 h; 290,000 compounds, 0.01% hits;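 active = EGFP signal decrease of at least 30% at 10 µM or well 3 SD below plate mean, unless failing retest; inactive = the rest, including hits failing retest or dose response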
procasp7 counter – counter-screen for procaspase-3 activators: activators of human procaspase-7. P55210. recombinant procaspase-7, Ac-DEVD-pNA absorbance 405 nm; D23A/D198A/D206A triple mutant, cannot self-cleave; scale: DMSO 0, 5 µM enzyme 100. activation, % at 8.5 µM. 330,000 compounds, 0.093% hits. AID 463210;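 active = percent activation above the screen-wide mean plus 3 SD, cut at about 25% in these data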
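signal = Epi-absorbance of released pNA at 405 nm, two timepoints | assay system = Uncleavable procaspase-7 mutant enzyme | reagent = Ac-DEVD-pNA substrate, 400 µM as added | times = 1 h enzyme–compound preincubation and 2 h substrate reaction, both 25 °C | benchmarks = low DMSO alone, high DMSO plus 5 µM PC-7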
FXN GAA850 act – activators of GAA850 frataxin (FXN) promoter; HEK293 lucGAA850 FXN promoter luciferase reporter, 24 h; percent of 10 µM SAHA response; activation, % at 6 µM; 360,000 compounds, 0.56% hits;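 active = activation above the average of all compounds screened plus 3 SD, cutoff fixed separately per campaign, cut at about 7.5% in these data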
Lipid drop inh – confirmation of inhibitors of hepatic lipid droplet formation; inhibition, % at 5.2 µM; shares compounds with Hep lipid drop; AML12 mouse hepatocytes, BODIPY lipid droplet imaging; droplets induced with 100 µM oleic acid; 870 compounds, 65% hits; AID 463183;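 active = inhibition of lipid droplet metric at least 50%, with more than 300 cells in each of four replicates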
AML12 cytotox – AML12 hepatocyte cytotoxicity (counter-screen); shares compounds with Hep lipid drop; AML12 mouse hepatocytes, DAPI nuclear morphology cytotoxicity imaging; stronger effect = higher value; cells fed 100 µM oleate overnight; z-score at 5 µM; 870 compounds, 3% hits; in the data active = z-score above about 6.3;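 also: compound exposure lasted overnight at 37 °C before fixation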
AML12 tox conf – confirmation of cytotoxicity in AML12 mouse hepatocytes; cytotoxicity, % at 50 µM; AML12 mouse hepatocyte viability, ATP luminescence; cells loaded with 100 µM oleic acid; 530 tested, under 10 active; shares compounds with Hep lipid drop;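 active = cytotoxicity above 50% in each of four replicates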;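 also: compound exposure lasted overnight at 37 °C before the ATP read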
Each line names hits and unclear results; the compound was inactive in the other large screens (follow-up assays come after a bar, where shown).

CN1C(=O)[C@H]2[C@@H](C3CC3)N3C(=O)CN(Cc4ccccn4)C(=O)[C@@]3(Cc3ccccc3)[C@H]2C1=O	Hep lipid drop 60 | Lipid drop inh inactive | AML12 cytotox inactive
O=[N+]([O-])c1ccccc1N/N=C/c1cc2ccccc2nc1Cl	none
CCOC(=O)c1ccc(S(=O)(=O)NCC(c2ccc(N(C)C)cc2)c2c[nH]c3ccccc23)cc1 (centres undefined)	Hep lipid drop 96 | Lipid drop inh 108 | AML12 cytotox inactive | AML12 tox conf inactive
CCOc1cc(C2C3=C(CCCC3=O)N(CCC(=O)O)C3=C2C(=O)CCC3)ccc1OS(=O)(=O)c1ccc(C)cc1	none
O=C1C(NS(=O)(=O)c2ccccc2)=C(N2CCN(c3ccc(F)cc3)CC2)C(=O)c2ccccc21	Hep lipid drop 79 | Lipid drop inh 81 | AML12 cytotox inactive | AML12 tox conf inactive
Cc1cccc(Nc2nc(N)c([N+](=O)[O-])c(N3CCCC(C)C3)n2)c1 (centres undefined)	Hep lipid drop 62 | Lipid drop inh 91 | AML12 cytotox inactive | AML12 tox conf 74
Cc1c(C(=O)N(C)Cc2ccc(F)cc2)sc(=O)n1Cc1ccc(Cl)c(Cl)c1	none (no result: procasp3 activ, Hep lipid drop, Rce1 inh, pCIP destab, procasp7 counter)
CCCCN1C(=O)/C(=C/C=C2\Oc3ccccc3N2CC)SC1=S	Hep lipid drop 69 (no result: procasp3 activ, procasp7 counter) | Lipid drop inh 113 | AML12 cytotox inactive | AML12 tox conf inactive
Cc1ccc(NC(=O)CN(C)CC(=O)Nc2ccc(N3CCOCC3)cc2)c(C)c1	Hep lipid drop 52.8 | Lipid drop inh 83.7 | AML12 cytotox inactive
COc1cc2ncnc(NCc3cccs3)c2cc1OC	Hep lipid drop 52 | Lipid drop inh 62 | AML12 cytotox 15
O=C(N/N=C/c1cc2ccccc2nc1Cl)[C@H]1C[C@@H]1c1ccccc1	none
CCN(CC)C(=O)C1=C(C)N(CCCN2CCCC2=O)C(=O)C(CC(=O)NCCCCc2ccccc2)C1 (centres undefined)	none (no result: procasp3 activ, Hep lipid drop, Rce1 inh, pCIP destab, procasp7 counter)
COc1ccc(NC(=S)NC(=O)c2ccccc2Cl)cc1	Hep lipid drop 56.8 | Lipid drop inh inactive | AML12 cytotox inactive
NC(=O)CC(NC(=O)Cc1cccc2ccccc12)c1ccc(N2CCCCCCC2)c([N+](=O)[O-])c1 (centres undefined)	none (no result: Hep lipid drop)
C=CCOc1ccc(/C=N/NC(=O)c2cc3c(OC)cc(OC)cc3[nH]2)cc1	Hep lipid drop 56 | Lipid drop inh inactive | AML12 cytotox inactive
Cc1nnc(SCC(=O)Nc2cc(-c3cc(C)c(C)cc3C)nn2-c2ccccc2)s1	Hep lipid drop 78 | Lipid drop inh 89 | AML12 cytotox inactive | AML12 tox conf inactive
CC(C)Oc1ccccc1/C=N/Nc1ccccc1[N+](=O)[O-]	Hep lipid drop 95 | Lipid drop inh 115 | AML12 cytotox inactive
O=C(O)CCCC[C@@H]1SC[C@@H]2NC(=O)N[C@@H]21	Rce1 inh active (no result: Hep lipid drop, pCIP destab)
CCN(CC)c1ccc(NC(=O)CCc2nnc3ccc(N4CCCC4)nn23)c(C)c1	Hep lipid drop 72 | Lipid drop inh 98 | AML12 cytotox inactive | AML12 tox conf inactive
COc1ccc(NS(=O)(=O)c2cc([N+](=O)[O-])ccc2N/N=C/c2c(C)[nH]c3ccccc23)cc1	none (no result: procasp3 activ, Hep lipid drop, Rce1 inh, pCIP destab, procasp7 counter)
c1ccc(-c2cc3c(ccc4nonc43)nn2)cc1	none (no result: Hep lipid drop)
O=C(NCc1ccccc1)c1cc(C2CCCN(C(=O)C3CCCCC3)C2)on1 (centres undefined)	none (no result: procasp3 activ, Hep lipid drop, Rce1 inh, pCIP destab, procasp7 counter)
COc1cc(OC)nc(Nc2nc(CN)cs2)n1	none (no result: procasp3 activ, Hep lipid drop, Rce1 inh, pCIP destab, procasp7 counter)

Screening results (PubChem BioAssay)
